The results in this text go back to ChEMBL document CHEMBL3425441 (J Med Chem, 2015).

The nature of series [1]: Cytotoxicity against human U937 cells assessed as cell death after 72 hrs by sulforhodamine B assay. Conditions: U-937, 72 h. A general note: In SRB staining, fixed cells bind dye roughly in proportion to their protein; call rule not given here.
The nature of series [2]: Metabolic stability in rat liver microsomes at 10 uM after 3 hrs by LC/MS analysis. The format is ADME. The note with it: read-out: Stability. (Liver microsomes are vesicles of endoplasmic reticulum, rich in cytochrome P450 enzymes.)
In series [3] the test system is Serum. Briefly: Drug uptake in C57/BL6 mouse serum at 25 mg/kg, iv measured after 8 hrs by LC/MS/MS analysis. The note with it: in vivo. Set-up: dose 25 mg/kg, route intravenous. The format is ADME, organism-based. Put shortly: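 Mouse PK: C57/BL6 mice, n = 2 per cohort per time point, 25 mg/kg given by tail vein injection or oral gavage; formulated at 5 mg/mL in 200 mg/mL HPβCD, pH 5.5. Mice sacrificed at set times, blood collected, EDTA plasma frozen at -80°C. Levels measured by LC/MS/MS (Polar-RP column, formic acid/methanol gradient, negative ESI) against an internal standard.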

Series [4] can be described thus: Metal chelating activity of the compound assessed as zinc complex formation after 5 mins by EGTA fluorescence titration Assay. The format is physicochemical.
For series [5], the target named is Caspase-3/Caspase-7 (Homo sapiens) (UniProt P42574+P55210). In words: Activation of Caspase 3/7 in human U937 cells assessed as cleavage of Ac-DEVD-AFC at 30 uM after 16 hrs by fluorescence assay relative to control. It is filed as cell-based. Conditions: U-937.
Chain of Caspase-3/Caspase-7 (Homo sapiens) (P42574 whole entry, looked up): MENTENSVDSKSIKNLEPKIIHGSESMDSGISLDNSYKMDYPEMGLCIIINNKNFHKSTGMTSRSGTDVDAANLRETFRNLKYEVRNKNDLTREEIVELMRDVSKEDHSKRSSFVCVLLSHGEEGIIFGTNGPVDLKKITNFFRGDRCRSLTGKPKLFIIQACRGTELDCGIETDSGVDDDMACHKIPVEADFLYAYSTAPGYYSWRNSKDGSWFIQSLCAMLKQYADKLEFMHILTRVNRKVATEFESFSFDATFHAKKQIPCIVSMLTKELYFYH
Chain of Caspase-3/Caspase-7 (Homo sapiens) (P55210 whole entry, looked up): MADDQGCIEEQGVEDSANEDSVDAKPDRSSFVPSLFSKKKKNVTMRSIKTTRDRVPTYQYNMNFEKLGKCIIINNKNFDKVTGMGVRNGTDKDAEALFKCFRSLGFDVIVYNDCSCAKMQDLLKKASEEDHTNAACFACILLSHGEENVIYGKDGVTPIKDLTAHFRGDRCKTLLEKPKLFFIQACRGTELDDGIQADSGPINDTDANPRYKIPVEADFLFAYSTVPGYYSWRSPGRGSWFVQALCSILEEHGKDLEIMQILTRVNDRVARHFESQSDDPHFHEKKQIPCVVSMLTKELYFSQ
Series [6] deals with Mus musculus. Briefly: Toxicity in C57BL/6 mouse at 200 mg/kg, ip measured over 24 hrs. Conditions: in vivo. Set-up: dose 200 mg/kg, route intraperitoneal. The format is organism-based. A digest of the protocol: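 Tolerability: C57BL/6 mice aged 8-10 weeks, n = 3 per cohort, given a single 200 mg/kg i.p. dose formulated at 5 mg/mL in 200 mg/mL HPβCD, pH 5.5. Signs classed as excitatory or depressive and graded mild to severe.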

`CCCc1cc(F)cc(/C=N/NC(=O)CN2CCN(Cc3ccc(F)cc3)CC2)c1O`: the IC50 in series [1] was found to be 7.5 µM. In addition, the remaining at 3 h, 10 µM in series [2] was 48%. Regarding `CCCc1cc(F)cc(/C=N/NC(=O)CN2CCN(Cc3ccc(C#N)cc3)CC2)c1O`, the IC50 in series [1] came to 11.2 µM. The remaining at 3 h, 10 µM in series [2] was 49%.

With `O=C(CN1CCN(Cc2ccc(C(F)(F)F)cc2)CC1)N/N=C/c1cc(F)ccc1O`, in series [1], the IC50 worked out at 4.7 µM. Further, in series [2], the remaining at 3 h, 10 µM worked out at 30%.

Take `CCCc1cc(F)cc(/C=N/NC(=O)CN2CCN(Cc3ccc(S(N)(=O)=O)cc3)CC2)c1O`: the remaining at 3 h, 10 µM in series [2] stood at 62%. As to `C=CCc1cccc(/C=N/NC(=O)CN2CCN(C(=O)c3ccc(C#N)cc3)CC2)c1O`, the IC50 in series [1] is 13.1 µM. Also, the remaining at 3 h, 10 µM in series [2] amounted to 90%.

As for `CCCc1cc(F)cc(/C=N/NC(=O)CN2CCN(C(=O)c3ccc(C#N)cc3)CC2)c1O`, in series [3], the Drug uptake entry was “Active”. Moreover, the remaining at 3 h, 10 µM in series [2] worked out at 66%. With `CCCc1cc(F)cc(/C=N/NC(=O)CN2CCN(C(=O)c3ccccc3)CC2)c1O`, the IC50 in series [1] worked out at 12.3 µM. In series [2], the remaining at 3 h, 10 µM came to 86%. Take `C=CCc1cccc(/C=N/NC(=O)CN2CCN(Cc3ccc(C(F)(F)F)cc3)CC2)c1O`: the remaining at 3 h, 10 µM in series [2] was determined as 16%. As to `O=C(CN1CCN(C(=O)c2ccc(F)cc2)CC1)N/N=C/c1cc(F)ccc1O`, the IC50 in series [1] stood at 15.3 µM. Also, the remaining at 3 h, 10 µM in series [2] was determined as 86%. The matching figures for `C=CCc1cccc(/C=N/NC(=O)CN2CCN(Cc3ccc(F)cc3)CC2)c1O`: 11.1 µM and 31%. For the molecule `CCCc1cc(F)cc(/C=N/NC(=O)CN2CCN(C(=O)c3ccc(C(F)(F)F)cc3)CC2)c1O`, the remaining at 3 h, 10 µM in series [2] turned out to be 64%. As to `O=C(CN1CCN(Cc2ccccc2)CC1)N/N=C/c1ccccc1`, the Kd in series [4] is more than 1000 µM. Moreover, the Activity in series [5] came out at 3%.

With `O=C(CN1CCN(C(=O)c2ccccc2)CC1)N/N=C/c1cc(F)ccc1O`, the IC50 in series [1] was 15.7 µM. For the same molecule, in series [2], the remaining at 3 h, 10 µM stood at 88%. `C=CCc1cc(F)cc(/C=N/NC(=O)CN2CCN(C(=O)c3ccc(F)cc3)CC2)c1O`: the IC50 in series [1] turned out to be 8.5 µM. Moreover, the Activity entry in series [6] was “Toxic”. Also, the remaining at 3 h, 10 µM in series [2] is 92%. In the case of `C=CCc1cc(F)cc(/C=N/NC(=O)CN2CCN(C(=O)c3ccc(C(F)(F)F)cc3)CC2)c1O`, the remaining at 3 h, 10 µM in series [2] amounted to 90%. On to `C=CCc1cccc(/C=N/NC(=O)CN2CCN(Cc3ccc(C#N)cc3)CC2)c1O`, for which the IC50 in series [1] worked out at 13.7 µM. The remaining at 3 h, 10 µM in series [2] stood at 48%. The like results for `CCCc1cccc(/C=N/NC(=O)CN2CCN(C(=O)c3ccc(F)cc3)CC2)c1O` were, in that order, 7.3 µM and 69%. As for `CCCc1cccc(/C=N/NC(=O)CN2CCN(Cc3ccc(S(N)(=O)=O)cc3)CC2)c1O`, the remaining at 3 h, 10 µM in series [2] worked out at 61%. As for `CCCc1cc(F)cc(/C=N/NC(=O)CN2CCN(Cc3ccc(C(F)(F)F)cc3)CC2)c1O`, in series [2], the remaining at 3 h, 10 µM worked out at 40%.

Regarding `CCCc1cccc(/C=N/NC(=O)CN2CCN(Cc3ccc(F)cc3)CC2)c1O`, in series [1], the IC50 was 10 µM. The remaining at 3 h, 10 µM in series [2] came to 24%.

For `CCCc1cc(F)cc(/C=N/NC(=O)CN2CCN(C(=O)c3ccc(F)cc3)CC2)c1O`, in series [1], the IC50 is 7.5 µM. For the same molecule, in series [6], the Activity entry was “Toxic”. Moreover, in series [2], the remaining at 3 h, 10 µM came to 67%. Turning to `CCCc1cccc(/C=N/NC(=O)CN2CCN(Cc3ccc(C(F)(F)F)cc3)CC2)c1O`, in series [2], the remaining at 3 h, 10 µM worked out at 15%. As to `C=CCc1cc(F)cc(/C=N/NC(=O)CN2CCN(Cc3ccc(F)cc3)CC2)c1O`, the IC50 in series [1] was determined as 10.3 µM. In series [2], the remaining at 3 h, 10 µM was 57%. For the molecule `C=CCc1cc(F)cc(/C=N/NC(=O)CN2CCN(Cc3ccc(C(F)(F)F)cc3)CC2)c1O`, the remaining at 3 h, 10 µM in series [2] turned out to be 49%. `CCCc1cccc(/C=N/NC(=O)CN2CCN(Cc3ccc(C#N)cc3)CC2)c1O`: the IC50 in series [1] amounted to 9 µM. In addition, in series [2], the remaining at 3 h, 10 µM stood at 30%. Take `CCCc1cc(F)cc(/C=N/NC(=O)CN2CCN(Cc3ccccc3)CC2)c1O`: the IC50 in series [1] is 8.9 µM. In addition, in series [2], the remaining at 3 h, 10 µM came to 49%. On to `O=C(CN1CCN(C(=O)c2ccc(C(F)(F)F)cc2)CC1)N/N=C/c1cc(F)ccc1O`, for which the IC50 in series [1] is 8.7 µM. The Activity result in series [6] was “Non-toxic”. Further, the remaining at 3 h, 10 µM in series [2] is 87%. For `N#Cc1ccc(C(=O)N2CCN(CC(=O)N/N=C/c3cc(F)ccc3O)CC2)cc1`, the IC50 in series [1] was determined as 15.3 µM. Moreover, the remaining at 3 h, 10 µM in series [2] was determined as 88%. As to `C=CCc1cccc(/C=N/NC(=O)CN2CCN(C(=O)c3ccc(C(F)(F)F)cc3)CC2)c1O`, the remaining at 3 h, 10 µM in series [2] worked out at 85%. As for `C=CCc1cc(F)cc(/C=N/NC(=O)CN2CCN(Cc3ccc(S(N)(=O)=O)cc3)CC2)c1O`, the remaining at 3 h, 10 µM in series [2] turned out to be 89%. Regarding `C=CCc1cc(F)cc(/C=N/NC(=O)CN2CCN(Cc3ccccc3)CC2)c1O`, the IC50 in series [1] stood at 9.5 µM. Also, the remaining at 3 h, 10 µM in series [2] worked out at 56%. As to `C=CCc1cccc(/C=N/NC(=O)CN2CCN(C(=O)c3ccccc3)CC2)c1O`, the IC50 in series [1] is 12.1 µM. Also, the remaining at 3 h, 10 µM in series [2] worked out at 89%. For the molecule `C=CCc1cc(F)cc(/C=N/NC(=O)CN2CCN(Cc3ccc(C#N)cc3)CC2)c1O`, in series [1], the IC50 was 12.7 µM. The remaining at 3 h, 10 µM in series [2] was found to be 65%. As for `CCCc1cccc(/C=N/NC(=O)CN2CCN(Cc3ccccc3)CC2)c1O`, the half-maximal inhibitory concentration (IC50) in series [1] was 9.6 µM. Also, in series [2], the remaining at 3 h, 10 µM was 30%. `C=CCc1cc(F)cc(/C=N/NC(=O)CN2CCN(C(=O)c3ccc(C#N)cc3)CC2)c1O`: in series [3], the Drug uptake entry is given as “Active”. Also, in series [2], the remaining at 3 h, 10 µM was 95%. On to `CCCc1cccc(/C=N/NC(=O)CN2CCN(C(=O)c3ccc(C#N)cc3)CC2)c1O`, for which the IC50 in series [1] stood at 12.8 µM. Besides, the remaining at 3 h, 10 µM in series [2] came out at 61%. For `O=C(CN1CCN(Cc2ccccc2)CC1)N/N=C/c1cc(F)ccc1O`, in series [1], the IC50 was 17 µM. Further, the remaining at 3 h, 10 µM in series [2] turned out to be 64%.

On to `CCCc1cccc(/C=N/NC(=O)CN2CCN(C(=O)c3ccccc3)CC2)c1O`, for which, in series [1], the IC50 was 9.4 µM. Besides, the remaining at 3 h, 10 µM in series [2] came out at 71%. As to `CCCc1cccc(/C=N/NC(=O)CN2CCN(C(=O)c3ccc(C(F)(F)F)cc3)CC2)c1O`, in series [2], the remaining at 3 h, 10 µM worked out at 64%.

The IC50 is the concentration that inhibits the measured activity by half. The term Kd denotes the free concentration of one partner at which half of the binding sites on the other are occupied at equilibrium, for simple one-to-one binding.
